Here are results for one compound from ChEMBL document CHEMBL5500387, “Design, synthesis of combretastatin A-4 piperazine derivatives as potential antitumor agents by inhibiting tubulin polymerization and inducing autophagy in HCT116 cells” (Eur J Med Chem, 2024).

The subject of data set [1] is HCT-116. Description: Antitumor activity against human HCT-116 cells xenografted in female BALB/c nude mouse assessed as tumor growth inhibition at 20 mg/kg, ip administered every 2 days for 20 days by vernier caliper relative to control. The data set is classed as functional. Particulars: HCT-116, 480 h, time 20 day, read-out: TGI. The procedure, abridged:
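HCT116 cells (5×10^7/0.2 mL/mouse) injected subcutaneously beside the right forelimb of 5-week-old female BALB/c nude mice. At 100 mm³ tumour volume, mice randomised by weight and tumour size into four groups of ten. Saline vehicle control ip. Dosing for 20 days, then euthanasia and tumour weighing. Caliper diameters used; volume = W²×L/2.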
Background: A xenograft is tissue or cells of one species grown in another, often human tumour cells in immunodeficient mice.

Data set [2] relates to A549. Description: Induction of apoptosis in human A549 cells assessed as dead cells at 0.2 uM measured after 24 hrs by Annexin V-APC/PI staining based flow cytometry analysis (reference value: 0.50%). The data set is classed as functional.
Data set [3] has as its system HCT-116. Description: Induction of cell cycle arrest in human HCT-116 cells assessed as accumulation of cells at G2/M phase at 0.1 uM measured after 24 hrs by PI/RNase staining based flow cytometry analysis (reference value: 28.83%). The data set is classed as functional. Background: Flow cytometry measures light scatter and fluorescence of single cells or particles in a stream.

The nature of data set [4]: Toxicity in female BALB/c nude mouse xenografted with human HCT-116 cells assessed as reduction in body weight at 20 to 40 mg/kg, ip administered every 2 days for 20 days. The data set is classed as organism-based. To be noted: in vivo, 480 h, dose 20-40 mg/kg, time 20 day. The gist of the method: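 Female BALB/c nude mice, 5 weeks old, bearing subcutaneous HCT116 xenografts (started at 100 mm³), randomised into groups of ten. Saline-injected ip controls. Body weight monitored throughout the 20-day intraperitoneal treatment.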

For data set [5], the system named is A549. Put plainly: Induction of cell cycle arrest in human A549 cells assessed as accumulation of cells at G2/M phase at 0.3 uM measured after 24 hrs by PI/RNase staining based analysis (reference value: 10.22%). The data set is classed as functional.
The test system of data set [6] is A549. Put plainly: Induction of cell cycle arrest in human A549 cells assessed as accumulation of cells at G2/M phase at 0.2 uM measured after 24 hrs by PI/RNase staining based analysis (reference value: 10.22%). The data set is classed as functional.
Data set [7] relates to A549. Put plainly: Cytotoxicity against human A549 cells assessed as inhibition of cell proliferation measured after 72 hrs by CCK-8 assay. The data set is classed as functional, cell-based. To be noted: A549, 72 h. The procedure, abridged:
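Cells seeded at 2×10^3 per well and grown overnight in 10% FBS medium: HCT116 in McCoy's 5A, A549 and AGS in F-12K, SK-MES-1 in DMEM. Compounds added at varied concentrations with 0.1% DMSO control, 72 h at 37 °C. 10% CCK-8 for 2 h, then A450 read. Survival = (As−Ab)/(Ac−Ab)×100%. IC50 from curve fitting.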
A general note: Tetrazolium dyes change colour on reduction, which living cells bring about.

The subject of data set [8] is A549. Put plainly: Induction of apoptosis in human A549 cells assessed as early apoptotic cells at 0.3 uM measured after 24 hrs by Annexin V-APC/PI staining based flow cytometry analysis (reference value: 1.73%). The data set is classed as functional.

SMILES strings stand for the structures. pIC50: −log10 of the molar value.

With `COc1ccc(/C=C(/C(=O)N2CCN(c3ccc(C)cc3)CC2)c2cc(OC)c(OC)c(OC)c2)cc1O`, the inhibition in vivo at 20 mg/kg with HCT-116 [1] was 1.48%. Further, the Activity in the data set with A549 [2] is 1.05%; with HCT-116 [3], 33.79%; in data set [4], “Non-Toxic”; in the data set on A549 [5], 5.65%; with A549 [6], 8.51%; with A549 [8] it was 21.09%. For the same compound, the pIC50 – broadly, the negative decadic logarithm of the IC50, by convention in mol/L – in the data set with A549 [7] was 6.60.
